ChEMBL document CHEMBL1157575, “Antitumor agents. 272. Structure-activity relationships and in vivo selective anti-breast cancer activity of novel neo-tanshinlactone analogues” (J Med Chem, 2010)
Values after ≈ are worked out from the molar mass of the structure shown.

What was measured:
MCF7 = assay: Growth inhibition of human MCF7 cells after 72 hrs by SRB assay; assay type: functional; details: MCF7, 72 h, read-out: ED50 (the source's name)
How it was run: (§1)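 SRB assay. Cells were grown in RPMI-1640 with 10% FBS at 37 °C and 5% CO2, then seeded in 96-well plates. Compound was added from DMSO stock, followed by 72 h incubation. Cells were fixed with 10% TCA, stained with 0.4% SRB, solubilized in 10 mM Tris base, and read at 515 nm. ED50 is the concentration giving 50% reduction of net protein increase versus control; mean of at least three independent determinations.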

SK-BR-3 = assay: Growth inhibition of human SK-BR-3 cells after 72 hrs by SRB assay; assay type: functional; details: SK-BR-3, 72 h, read-out: ED50 (the source's name); how it was run: as §1
ZR-75-1 [1] = assay: Growth inhibition of human ZR-75-1 cells after 72 hrs by SRB assay; assay type: functional; details: ZR-75-1, 72 h, read-out: ED50 (the source's name); how it was run: as §1
MDA-MB-231 = assay: Growth inhibition of human MDA-MB-231 cells after 72 hrs by SRB assay; assay type: functional; details: MDA-MB-231, 72 h, read-out: ED50 (the source's name); how it was run: as §1
A549 = assay: Cytotoxicity against human A549 cells after 72 hrs by SRB assay; assay type: functional; details: A549, 72 h, read-out: ED50 (the source's name)
KB = assay: Cytotoxicity against human KB cells after 72 hrs by SRB assay; assay type: functional; details: read-out: ED50 (the source's name); how it was run: as §1
[2] = Cytotoxicity against human KBVIN cells after 72 hrs by SRB assay; assay type: functional; details: read-out: ED50 (the source's name); how it was run: as §1
DU-145 = assay: Cytotoxicity against human DU145 cells after 72 hrs by SRB assay; assay type: functional; details: DU-145, 72 h, read-out: ED50 (the source's name)
ZR-75-1 [3] = assay: Selectivity for ED50 for human ZR-75-1 to ED50 for human SK-BR-3; assay type: functional
How it was run: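 SRB growth assay: ZR-75-1 and SK-BR-3 cells in RPMI-1640 with 10% FBS at 37 °C under 5% CO2, seeded in 96-well plates, compound added from DMSO stock, 72 h exposure, TCA fixation, SRB staining, absorbance at 515 nm. ED50 is 50% reduction of net protein increase, averaged from ≥3 independent runs; ratio of ZR-75-1 to SK-BR-3 ED50.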

ZR-75-1 [4] = assay: Antitumor activity against human ZR-75-1 cells xenografted in athymic nude mouse SCID assessed as mean time to end point at 20 mg/kg, ip administered in Q4D X 5 schedule; assay type: functional; details: route intraperitoneal
How it was run: (§2)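 Female SCID mice, 5 weeks old, 20-24 g, implanted s.c. in the right flank with 1 × 10^7 ZR-75-1 cells in PBS. Tumors were caliper-measured, with volume = w² × l/2. Dosing was i.p. in vehicle (4% benzyl alcohol/6% cremophor/90% D5W); vehicle controls were given qod to end. TTE is the mean time to endpoint. %TGD = (T−C)/C × 100. Logrank test, P ≤ 0.05.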

ZR-75-1 [5] = assay: Antitumor activity against human ZR-75-1 cells xenografted in athymic nude mouse SCID assessed as tumor growth delay at 20 mg/kg, ip administered in Q4D X 5 schedule; assay type: functional; details: route intraperitoneal; how it was run: as §2
[6] = Cytotoxicity against human 184A1 cells after 72 hrs by MTT assay; assay type: cell-based; details: read-out: ED50
How it was run: (§3)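 MTT assay. Cells were seeded at 5000/well in recommended growth medium and incubated overnight. Compound was added in DMSO, followed by 72 h at 37 °C in 5% CO2. MTT reagent was added for 2 h and formazan was read at OD 570 nm. Values were interpolated ED50; data are from replicates in a single experiment.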

[7] = Cytotoxicity against human MCF10A cells after 72 hrs by MTT assay; assay type: cell-based, MCF-10A; details: read-out: ED50; how it was run: as §3
ZR-75-1 [8] = assay: Antitumor activity against human ZR-75-1 cells xenografted in athymic nude mouse SCID assessed as mean time to end point at 10 mg/kg, ip administered in QOD schedule; assay type: functional; details: route intraperitoneal; how it was run: as §2
ZR-75-1 [9] = assay: Antitumor activity against human ZR-75-1 cells xenografted in athymic nude mouse SCID assessed as tumor growth delay at 10 mg/kg, ip administered in QOD schedule; assay type: functional; details: route intraperitoneal; how it was run: as §2
[10] = biological target: Casein kinase II subunit alpha (Homo sapiens) (UniProt P68400); assay: Inhibition of human recombinant CK2alpha1 expressed in Sf9 cells at 10 uM
[11] = biological target: Tyrosine-protein kinase ABL1 (Mus musculus) (UniProt P00520); assay: Inhibition of mouse recombinant ABL expressed in Escherichia coli at 10 uM
[12] = biological target: RAC-alpha serine/threonine-protein kinase (Homo sapiens) (UniProt P31749); assay: Inhibition of human recombinant AKT1 expressed in Sf21 cells at 10 uM
Chain of RAC-alpha serine/threonine-protein kinase (Homo sapiens) (P31749 whole entry): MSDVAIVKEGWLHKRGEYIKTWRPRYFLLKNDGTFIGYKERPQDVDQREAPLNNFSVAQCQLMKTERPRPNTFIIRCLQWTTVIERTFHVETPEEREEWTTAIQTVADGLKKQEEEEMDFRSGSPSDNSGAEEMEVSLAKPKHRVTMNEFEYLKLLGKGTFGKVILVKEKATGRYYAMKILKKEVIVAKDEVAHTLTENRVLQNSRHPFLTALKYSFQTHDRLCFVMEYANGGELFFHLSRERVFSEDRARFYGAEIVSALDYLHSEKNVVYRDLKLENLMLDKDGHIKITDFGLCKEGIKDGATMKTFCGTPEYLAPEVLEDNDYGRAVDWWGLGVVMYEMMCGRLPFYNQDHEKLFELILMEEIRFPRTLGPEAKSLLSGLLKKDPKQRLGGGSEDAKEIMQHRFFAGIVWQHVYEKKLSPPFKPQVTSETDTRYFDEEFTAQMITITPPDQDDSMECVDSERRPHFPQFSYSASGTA

Chain of Tyrosine-protein kinase ABL1 (Mus musculus) (P00520 whole entry): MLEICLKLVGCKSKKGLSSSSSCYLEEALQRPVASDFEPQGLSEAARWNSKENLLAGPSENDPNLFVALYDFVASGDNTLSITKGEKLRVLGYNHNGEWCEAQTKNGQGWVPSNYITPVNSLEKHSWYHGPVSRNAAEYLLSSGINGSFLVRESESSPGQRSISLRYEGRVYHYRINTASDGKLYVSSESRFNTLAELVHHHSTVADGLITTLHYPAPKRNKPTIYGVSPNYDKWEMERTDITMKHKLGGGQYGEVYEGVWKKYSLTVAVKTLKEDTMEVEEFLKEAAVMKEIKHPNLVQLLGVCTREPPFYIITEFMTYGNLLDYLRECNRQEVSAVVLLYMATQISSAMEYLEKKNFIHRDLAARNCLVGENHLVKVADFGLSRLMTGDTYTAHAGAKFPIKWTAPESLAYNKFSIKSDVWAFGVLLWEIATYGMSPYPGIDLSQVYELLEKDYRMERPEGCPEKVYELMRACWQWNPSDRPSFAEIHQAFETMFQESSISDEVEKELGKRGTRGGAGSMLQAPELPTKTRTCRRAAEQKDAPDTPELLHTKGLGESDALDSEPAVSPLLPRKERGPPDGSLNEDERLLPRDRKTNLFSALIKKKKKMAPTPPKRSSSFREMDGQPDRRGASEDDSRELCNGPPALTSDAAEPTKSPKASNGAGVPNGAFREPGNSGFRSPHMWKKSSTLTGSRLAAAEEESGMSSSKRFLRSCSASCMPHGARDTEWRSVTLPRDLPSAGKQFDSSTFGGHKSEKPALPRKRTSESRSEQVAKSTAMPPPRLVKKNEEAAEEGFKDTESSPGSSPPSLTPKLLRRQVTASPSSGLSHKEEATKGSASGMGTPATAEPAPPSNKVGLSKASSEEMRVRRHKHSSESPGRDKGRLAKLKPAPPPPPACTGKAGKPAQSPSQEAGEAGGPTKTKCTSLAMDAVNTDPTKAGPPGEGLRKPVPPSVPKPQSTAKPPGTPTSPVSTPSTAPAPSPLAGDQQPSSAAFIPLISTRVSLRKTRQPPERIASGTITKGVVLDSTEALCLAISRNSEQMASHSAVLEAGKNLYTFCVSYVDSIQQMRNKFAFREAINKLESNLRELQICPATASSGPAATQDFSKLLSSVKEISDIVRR
Chain of Casein kinase II subunit alpha (Homo sapiens) (P68400 whole entry, looked up): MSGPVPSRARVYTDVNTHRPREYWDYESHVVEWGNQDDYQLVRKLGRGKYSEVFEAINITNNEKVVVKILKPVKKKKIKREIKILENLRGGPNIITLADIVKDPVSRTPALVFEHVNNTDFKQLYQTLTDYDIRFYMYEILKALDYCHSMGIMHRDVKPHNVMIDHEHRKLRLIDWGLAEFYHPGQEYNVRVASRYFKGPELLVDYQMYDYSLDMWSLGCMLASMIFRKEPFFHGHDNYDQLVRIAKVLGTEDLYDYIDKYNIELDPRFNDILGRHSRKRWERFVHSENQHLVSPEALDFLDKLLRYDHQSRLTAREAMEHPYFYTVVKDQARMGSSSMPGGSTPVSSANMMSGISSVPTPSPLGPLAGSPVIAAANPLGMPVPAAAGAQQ

SMILES	EC50 (MCF7)	EC50 (SK-BR-3)	EC50 (ZR-75-1 [1])	EC50 (MDA-MB-231)	EC50 (KB)	other results
CCc1cccc2c1ccc1c3oc(C)cc3c(=O)oc21	> 20 µg/mL	2.1 µg/mL (≈ 7.55 µM)	2.2 µg/mL (≈ 7.9 µM)	9.6 µg/mL (≈ 34.5 µM)	14 µg/mL (≈ 50.3 µM)	EC50 (A549): 12 µg/mL (≈ 43.1 µM); EC50 [2]: 13 µg/mL (≈ 46.7 µM)
CCc1cccc2c1ccc1c3occ(C)c3c(=S)oc21	> 20 µg/mL	16 µg/mL (≈ 54.4 µM)	–	–	–	–
CCc1cccc2c1ccc1c3occ(C)c3/c(=N/O)oc21	> 20 µg/mL	19 µg/mL (≈ 64.8 µM)	–	–	–	–
Cc1coc2c1c(=O)oc1c3cccc(O)c3ccc21	15 µg/mL (≈ 56.3 µM)	5 µg/mL (≈ 18.8 µM)	–	–	–	–
Cc1coc2c1c(=O)oc1c3ccccc3ccc21	4 µg/mL (≈ 16 µM)	1 µg/mL (≈ 4 µM)	4 µg/mL (≈ 16 µM)	–	–	–
CCc1coc2c1c(=O)oc1c3ccccc3ccc21	2.5 µg/mL (≈ 9.46 µM)	1.8 µg/mL (≈ 6.81 µM)	2.3 µg/mL (≈ 8.7 µM)	> 10 µg/mL	7.5 µg/mL (≈ 28.4 µM)	EC50 (A549): 8.2 µg/mL (≈ 31 µM); EC50 (DU-145): 8.7 µg/mL (≈ 32.9 µM); EC50 [2]: 6.6 µg/mL (≈ 25 µM)
Cc1coc2c1c(=S)oc1c3ccccc3ccc21	> 20 µg/mL	> 20 µg/mL	–	–	–	–
Cc1ccc2c(=O)oc3c4ccccc4ccc3c2c1	–	> 20 µg/mL	–	–	–	–
CC(=O)Oc1cccc2c1ccc1c3occ(C)c3c(=O)oc21	6 µg/mL (≈ 19.5 µM)	5.7 µg/mL (≈ 18.5 µM)	–	–	–	–
Cc1coc2c1c(=O)[nH]c1c3ccccc3ccc12	–	4.4 µg/mL (≈ 17.7 µM)	–	–	–	–
CC1COc2c1c(=O)oc1c2ccc2ccccc21 (centres undefined)	–	14 µg/mL (≈ 55.5 µM)	–	–	–	–
CCc1cccc2c1ccc1c3c(c(=O)oc12)C(C)CO3 (centres undefined)	–	5.1 µg/mL (≈ 18.2 µM)	–	–	–	–
Cc1coc2c1c(=O)oc1c3cccc(OCCN(C)C)c3ccc21	5 µg/mL (≈ 14.8 µM)	5.8 µg/mL (≈ 17.2 µM)	–	–	–	–
Cc1oc2c(c1C)c(=O)oc1c3ccccc3ccc21	> 20 µg/mL	6.9 µg/mL (≈ 26.1 µM)	–	–	–	–
Cc1coc2c1c(=O)sc1c3ccccc3ccc21	> 20 µg/mL	12 µg/mL (≈ 45.1 µM)	–	–	–	–
Cc1cc2c(=O)oc3c4ccccc4ccc3c2o1	> 20 µg/mL	12 µg/mL (≈ 48 µM)	–	–	–	–

SMILES	EC50 (MCF7)	EC50 (SK-BR-3)	EC50 (ZR-75-1 [1])	EC50 (MDA-MB-231)	EC50 (KB)	other results
COc1cccc2c1ccc1c3occ(C)c3c(=O)oc21	2.3 µg/mL (≈ 8.21 µM)	0.2 µg/mL (≈ 0.714 µM)	0.1 µg/mL (≈ 0.357 µM)	6.4 µg/mL (≈ 22.8 µM)	13 µg/mL (≈ 46.4 µM)	EC50 (DU-145): 14 µg/mL (≈ 50 µM); EC50 [2]: 12 µg/mL (≈ 42.8 µM)
CCCc1cccc2c1ccc1c3occ(C)c3c(=O)oc21	1.2 µg/mL (≈ 4.1 µM)	0.1 µg/mL (≈ 0.342 µM)	0.3 µg/mL (≈ 1.03 µM)	> 10 µg/mL	12 µg/mL (≈ 41 µM)	EC50 (DU-145): 15 µg/mL (≈ 51.3 µM); EC50 [2]: 11 µg/mL (≈ 37.6 µM); Ratio ED50 (ZR-75-1 [3]): 3
Cc1coc2c1c(=O)oc1c3cccc(C(C)Br)c3ccc21 (centres undefined)	–	0.1 µg/mL (≈ 0.28 µM)	0.1 µg/mL (≈ 0.28 µM)	14 µg/mL (≈ 39.2 µM)	13 µg/mL (≈ 36.4 µM)	EC50 (A549): > 20 µg/mL; EC50 (DU-145): 18 µg/mL (≈ 50.4 µM); EC50 [2]: > 20 µg/mL
CCOc1cccc2c1ccc1c3occ(C)c3c(=O)oc21	> 20 µg/mL	2.5 µg/mL (≈ 8.49 µM)	1.9 µg/mL (≈ 6.46 µM)	9.8 µg/mL (≈ 33.3 µM)	3.7 µg/mL (≈ 12.6 µM)	EC50 (A549): 3.5 µg/mL (≈ 11.9 µM); EC50 (DU-145): 4.7 µg/mL (≈ 16 µM); EC50 [2]: 5.3 µg/mL (≈ 18 µM)
Cc1coc2c1c(=O)oc1c3cccc(F)c3ccc21	4.5 µg/mL (≈ 16.8 µM)	1.1 µg/mL (≈ 4.1 µM)	0.8 µg/mL (≈ 2.98 µM)	> 10 µg/mL	13 µg/mL (≈ 48.5 µM)	EC50 (A549): 14 µg/mL (≈ 52.2 µM); EC50 (DU-145): 18 µg/mL (≈ 67.1 µM); EC50 [2]: 15 µg/mL (≈ 55.9 µM)
Cc1coc2c1c(=O)oc1c3cccc(C(C)C)c3ccc21	1.4 µg/mL (≈ 4.79 µM)	2 µg/mL (≈ 6.84 µM)	0.2 µg/mL (≈ 0.684 µM)	> 10 µg/mL	11 µg/mL (≈ 37.6 µM)	EC50 [2]: 7.3 µg/mL (≈ 25 µM); Ratio ED50 (ZR-75-1 [3]): 10
CC(=O)O[C@H]1C(=O)[C@@]2(C)[C@H]([C@H](OC(=O)c3ccccc3)[C@]3(O)C[C@H](OC(=O)[C@H](O)[C@@H](NC(=O)c4ccccc4)c4ccccc4)C(C)=C1C3(C)C)[C@]1(OC(C)=O)CO[C@@H]1C[C@@H]2O [PACLITAXEL]	–	–	–	–	–	Activity (ZR-75-1 [4]): 35 days; Activity (ZR-75-1 [5]): 132%
CCc1cccc2c1ccc1c3occ(-c4ccc(OC)cc4)c3c(=O)oc21	> 20 µg/mL	> 20 µg/mL	–	–	–	–
Cc1cccc2c1ccc1c3occ(C)c3c(=O)oc21	0.6 µg/mL (≈ 2.27 µM)	0.2 µg/mL (≈ 0.757 µM)	0.3 µg/mL (≈ 1.14 µM)	10 µg/mL (≈ 37.8 µM)	–	–
CCc1cccc2c1ccc1c3occ(C)c3c(=O)oc21	0.2 µg/mL (≈ 0.719 µM)	0.1 µg/mL (≈ 0.359 µM)	0.1 µg/mL (≈ 0.359 µM)	8.8 µg/mL (≈ 31.6 µM)	13 µg/mL (≈ 46.7 µM)	EC50 (A549): 11 µg/mL (≈ 39.5 µM); EC50 (DU-145): 16 µg/mL (≈ 57.5 µM); CC50 at 72 h [6]: 4.4 µg/mL (≈ 15.8 µM); CC50 at 72 h [7]: 2.7 µg/mL (≈ 9.7 µM); Activity (ZR-75-1 [8]): 29.5 days; Activity (ZR-75-1 [9]): 95%; inhibition [10]: 99%; inhibition [11]: 93%; inhibition [12]: 93%
CCc1cccc2c1ccc1c3occ(CC)c3c(=O)oc21	1.3 µg/mL (≈ 4.45 µM)	1.5 µg/mL (≈ 5.13 µM)	0.6 µg/mL (≈ 2.05 µM)	> 10 µg/mL	12 µg/mL (≈ 41 µM)	EC50 (A549): 18 µg/mL (≈ 61.6 µM); EC50 (DU-145): 16 µg/mL (≈ 54.7 µM); EC50 [2]: 15 µg/mL (≈ 51.3 µM)
COc1ccc(-c2coc3c2c(=O)oc2c4ccccc4ccc32)cc1	–	5.8 µg/mL (≈ 16.9 µM)	–	–	–	–
CCc1cccc2c1ccc1c3oc(C)c(C)c3c(=O)oc21	8 µg/mL (≈ 27.4 µM)	9.8 µg/mL (≈ 33.5 µM)	–	–	–	–
Cc1coc2c1c(=O)oc1c3ccccc3n(C)c(=O)c21	11 µg/mL (≈ 39.1 µM)	12 µg/mL (≈ 42.7 µM)	–	–	–	–
CCc1coc2c1c(=O)oc1c3cccc(C)c3ccc21	7.5 µg/mL (≈ 26.9 µM)	11 µg/mL (≈ 39.5 µM)	–	–	–	–
CCCn1c(=O)c2c3occ(C)c3c(=O)oc2c2ccccc21	> 20 µg/mL	15 µg/mL (≈ 48.5 µM)	–	–	–	–
